Structures are written as SMILES.

This series is described as follows: Toxicity liver stage against HepG2, at 10uM. The format is cell-based. Also noted: test concentration 10 uM, cell line HepG2-A16-CD81EGFP. Conditions: human, HepG2-A16-CD81EGFP cells; read-out: INHIBITION
An outline of the steps:
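Uninfected HepG2-A16-CD81EGFP cells, 3 × 10^3 per well, 1536-well, plated on prespotted compound at 10 μM final, parasite-free screening media added to match infected plates; puromycin 10 μM positive, DMSO 0.5% negative; run in parallel with 48 h PbLuc assay at 37 °C, 5% CO2; viability by CellTiter-Glo luminescence, normalized to controls.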
`O=C1N(Cc2ccc(F)c(F)c2)CCCC1(O)CNCC1CCCCC1` (configuration not stated): the cytotoxicity at 10 µM was 10.5%.

`CCC(NC(=O)CC1CCN(C(C)C)CC1)c1cn2cccnc2n1` (configuration not stated): the cytotoxicity at 10 µM was -11.3%.

Regarding `COCCNC(=O)c1nc(NS(=O)(=O)c2ccccc2)sc1C`, the cytotoxicity at 10 µM came to 9.18%.

As to `Cc1cc(-c2ccccc2C(=O)O)nc(C2CCCN(C)C2)n1` (configuration not stated), the cytotoxicity at 10 µM is -5.03%.

`O=S(=O)(c1ccccc1)N1CCOCC(Cc2cccnc2)C1` (configuration not stated): the cytotoxicity at 10 µM is 0.812%.

Take `CCN(CCn1cccn1)Cc1nc(-c2cccs2)oc1C`: the cytotoxicity at 10 µM was -0.179%.

In the case of `CC(CNCC1(S(C)(=O)=O)CCOCC1)c1ccc(F)cc1` (configuration not stated), the cytotoxicity at 10 µM was -5.06%.

`CNC(=O)CCOC(=O)c1cccc(-n2cccn2)c1`: the cytotoxicity at 10 µM is -39.6%.

As for `c1cnc(N2CCCC(Cc3nccs3)C2)nc1` (configuration not stated), the cytotoxicity at 10 µM is 0.45%.

In the case of `O=C(CCSc1ccccc1)NCCn1nc2ccccn2c1=O`, the cytotoxicity at 10 µM was -6.09%.

For the molecule `COCCC(=O)N1CCC2(CCN(Cc3ccc(OC)c(F)c3)C2)C1` (configuration not stated), the cytotoxicity at 10 µM turned out to be 9.75%.

`Cc1ccc(OCCC(=O)NC2CCc3nccn3C2)cc1` (configuration not stated): the cytotoxicity at 10 µM was -8.15%.

Take `COc1ccc(CN2CC[C@H](c3nc4cccc(C(N)=O)c4[nH]3)C2)cc1`: the cytotoxicity at 10 µM is 12.1%.

In the case of `COc1cccc(CN(C(=O)Nc2nncs2)C2CCC(O)CC2)c1` (configuration not stated), the cytotoxicity at 10 µM is -0.67%.

`CC(C)OCCS(=O)(=O)N1CCCC1c1cccc(N(C)C)c1` (configuration not stated): the cytotoxicity at 10 µM was -1.22%.

Regarding `Cc1cc(F)ccc1S(=O)(=O)N(C)CC(N)=O`, the cytotoxicity at 10 µM is 1.38%.

With `CC(NC(=O)c1csnn1)c1ccc(OCC2CC2)c(F)c1` (configuration not stated), the cytotoxicity at 10 µM is -1%.

Turning to `COc1ccc(Cl)cc1CCNC(=O)NCc1ccncc1`, the cytotoxicity at 10 µM was 2.53%.

With `CC(Cn1ccnc1)NC(=O)NCc1ccc2c(c1)OCCO2` (configuration not stated), the cytotoxicity at 10 µM is -18.6%.

As to `O=C(NCCN1CCCc2ccccc21)c1scnc1Cl`, the cytotoxicity at 10 µM is -3.41%.

Take `CC(C)c1cc(C(=O)N2CCc3ccccc3C2C(=O)O)n(C)n1` (configuration not stated): the cytotoxicity at 10 µM was determined as 7.28%.

Take `CC(C)COC1CCN(C(=O)c2cc3ccccc3c(=O)[nH]2)CC1`: the cytotoxicity at 10 µM came out at 9.05%.

Take `Cc1nc(Nc2cnccn2)cc(C2CCN(CCO)C2)n1` (configuration not stated): the cytotoxicity at 10 µM was determined as 0.636%.

As for `O=C(c1ccc2c(c1)CCCC2)N1CCCC(n2cncn2)C1` (configuration not stated), the cytotoxicity at 10 µM is -8.51%.

For `CCS(=O)(=O)N1CCCC2(COCCN(c3nncs3)C2)C1` (configuration not stated), the cytotoxicity at 10 µM worked out at 7.77%.

In the case of `Cc1nc(CN2CCCN(C(=O)c3cnccn3)CC2)cs1`, the cytotoxicity at 10 µM was -9.51%.

As to `CNC(=O)c1ccc(OC)c(NCc2noc(-c3ccsc3)n2)c1`, the cytotoxicity at 10 µM was 0.736%.

Take `O=C(O)[C@]12CCCN(C3CCOC3)C[C@H]1CN(c1nncs1)C2` (some centres not stated): the cytotoxicity at 10 µM is -106%.

In the case of `O=C(c1ccc(-n2cccn2)nc1)N1CCC(c2ccc(O)cc2)CC1`, the cytotoxicity at 10 µM worked out at 11.7%.

Consider `O=C1CCCC2=Nc3nonc3NC(c3ccc(Cl)cc3Cl)C12` (configuration not stated), for which the cytotoxicity at 10 µM was 5.24%.

As to `Cc1nn(C)c2nc(N(Cc3ccccn3)CC3CCCO3)sc12` (configuration not stated), the cytotoxicity at 10 µM is -1.01%.

As for `Cc1cccnc1CNC[C@H]1Cn2cc(-c3ccccc3)nc2CO1`, the cytotoxicity at 10 µM is -2.56%.

Consider `CCOCC1C[C@@H]2OCCN(C(=O)c3ccc[nH]3)[C@H]2C1` (some centres not stated), for which the cytotoxicity at 10 µM was -1.86%.

`COc1ccc(C)cc1CN1CCn2cccc2C1C` (configuration not stated): the cytotoxicity at 10 µM came out at 18.3%.

Regarding `COc1ncc(NS(=O)(=O)c2cccc(C)c2)c(OC)n1`, the cytotoxicity at 10 µM came out at 10.4%.

In the case of `COc1ccc(F)c(CNC2CCCc3nc(N(C)C)ncc32)c1` (configuration not stated), the cytotoxicity at 10 µM is 1.81%.

As for `COc1ccccc1CC1CCCN(C(=O)c2cn[nH]c2C)C1` (configuration not stated), the cytotoxicity at 10 µM turned out to be 7.61%.

As for `COc1ccccc1OCc1cc(C(=O)N2CCS(=O)(=O)CC2)n[nH]1`, the cytotoxicity at 10 µM was -2.93%.

Regarding `Cc1ccc(CN2C[C@H](N3CCOCC3)[C@@H]3OCCC[C@@H]32)o1`, the cytotoxicity at 10 µM is -125%.

As to `CNS(=O)(=O)Cc1cccc(CNc2ccc(C#N)cn2)c1`, the cytotoxicity at 10 µM is -11.2%.

With `CCc1ccc(CN2C[C@@H]3COC[C@H](NS(C)(=O)=O)[C@@H]3C2)o1`, the cytotoxicity at 10 µM is -2.01%.

`Cc1nc(N2CCCC2)nc2c1CCN(C(=O)C(C)C)CC2`: the cytotoxicity at 10 µM was determined as 5.02%.

As to `CC(C)n1cc(CN(Cc2ccc(F)cc2)CC2CCCO2)cn1` (configuration not stated), the cytotoxicity at 10 µM is -3.47%.

For the molecule `Cc1cccc(CN2CCn3c(COc4ncccn4)nnc3C2)n1`, the cytotoxicity at 10 µM was -1.35%.

With `CC(C)(C)c1n[nH]c(C2CN(CCc3ccncc3)CCO2)n1` (configuration not stated), the cytotoxicity at 10 µM is -12.3%.

Take `CNc1nc2c(s1)C(c1cc(Cl)ccc1F)CC(=O)N2` (configuration not stated): the cytotoxicity at 10 µM turned out to be 10.3%.

In the case of `O=C(c1ccncc1F)N1C[C@@H]2OCCN(CC3CC3)[C@@H]2C1`, the cytotoxicity at 10 µM was -141%.

`Cc1cccc(C(=O)NCc2ccc(OCCN(C)C)cc2)c1C`: the cytotoxicity at 10 µM was 1.52%.

With `CC(C)(O)CCc1cccc(C(=O)NCCC2=CSC3=NCCCN23)c1`, the cytotoxicity at 10 µM was found to be 9.17%.

For `CSc1c[nH]nc1NS(=O)(=O)c1ccc(C)c(C)c1`, the cytotoxicity at 10 µM was 1.79%.

For `Cc1cnn(CC2CCCN2C(=O)CCc2nc3ccccc3[nH]2)c1` (configuration not stated), the cytotoxicity at 10 µM was -12.9%.

For the molecule `CCOCCn1c(=O)n(Cc2ccc(F)cc2)c2ncc(C(=O)O)cc21`, the cytotoxicity at 10 µM came to 0.902%.

`COC(=O)[C@@H]1Cc2ncn(C)c2CN1S(=O)(=O)c1ccc(OC)cc1`: the cytotoxicity at 10 µM is -4.13%.

Take `Fc1cnc(N2CCCC3(CCN(Cc4ccsc4)C3)C2)nc1` (configuration not stated): the cytotoxicity at 10 µM is -2.83%.

In the case of `NC(=O)C1=NC2=NS(=O)(=O)c3ccccc3N2N1Cc1ccc(Br)cc1`, the cytotoxicity at 10 µM is 8.34%.

In the case of `CCN1CCC(Cn2ccc3c(OC)c(OC)ccc3c2=O)C1` (configuration not stated), the cytotoxicity at 10 µM was -4.7%.

In the case of `O=C(Cn1c(=O)n(Cc2ccco2)c2ncccc21)NC1CCCC1`, the cytotoxicity at 10 µM is -3.05%.

As for `CCOc1cc(CNCC2CN(C3CC3)CCO2)ccc1OC` (configuration not stated), the cytotoxicity at 10 µM is -5.95%.

For `Cc1cc(F)ccc1NCC(=O)NCC(F)(F)F`, the cytotoxicity at 10 µM was -2.56%.

Regarding `CNc1nc2c(s1)C(c1ccc(F)cc1Cl)CC(=O)N2` (configuration not stated), the cytotoxicity at 10 µM is 4.12%.

As to `CC(=O)N1CCC(N2CCN3C(=O)N(c4ccccc4)C[C@H]3C2)CC1`, the cytotoxicity at 10 µM came out at 1.35%.

As to `Cc1c(C(=O)O)cnn1-c1ccc(-c2nc(C(C)C)no2)cn1`, the cytotoxicity at 10 µM was -3.42%.

Turning to `CCOc1ccc2oc(-c3cnn(C)c3C)c(O)c(=O)c2c1`, the cytotoxicity at 10 µM is 7.72%.

`c1ccc(-c2ccc(C3CNCCO3)nc2)cc1` (configuration not stated): the cytotoxicity at 10 µM amounted to 2.36%.

On to `CCc1cnc(N2CC[C@H]3[C@@H]2CCC(=O)N3c2cccnc2)nc1`, for which the cytotoxicity at 10 µM came to 10.4%.

In the case of `O=C1CC(c2ccncc2)C2(CCN(C(=O)NC3CC3)CC2)N1` (configuration not stated), the cytotoxicity at 10 µM was -3.46%.

As to `O=C1N(Cc2cccnc2)CCC12CCCN(c1ncc(F)cn1)C2` (configuration not stated), the cytotoxicity at 10 µM was -1%.

In the case of `Cc1ncc(C(=O)N2CC[C@@]3(O)CCN(C4CCCCC4)C[C@H]3C2)cn1`, the cytotoxicity at 10 µM is -135%.

Turning to `CCC(CC)c1cc(CNC(=O)N2CCC(n3cncn3)CC2)on1`, the cytotoxicity at 10 µM was -4.16%.

On to `COc1ccc(C2CCCN2C(=O)CCNc2ncccn2)cc1` (configuration not stated), for which the cytotoxicity at 10 µM is -13.9%.

With `O=C(O)Cn1ccc(=O)c2ccc(Cl)cc21`, the cytotoxicity at 10 µM is -7.76%.

Consider `O=C(NCC1CCCN1CCc1ccccc1)NCC1(O)CCC1` (configuration not stated), for which the cytotoxicity at 10 µM is -3.06%.

`COc1c(F)cc(-c2cn(CCn3c(C)cc(C)nc3=O)nn2)cc1Cl`: the cytotoxicity at 10 µM was -1.72%.

In the case of `Fc1ccc(Br)c(NCc2nnsc2Cl)c1`, the cytotoxicity at 10 µM was determined as 14.3%.

Turning to `O=C(c1cnc(O)c(Cl)c1)N1CCCC(c2nccs2)C1` (configuration not stated), the cytotoxicity at 10 µM amounted to 3.63%.

On to `COc1ccccc1OC1CCN(C(=O)c2cccc(O)c2C)CC1`, for which the cytotoxicity at 10 µM worked out at 12.5%.

With `Cc1oncc1C(=O)N1CCC2(CCN(Cc3cccc(F)c3)C2=O)C1` (configuration not stated), the cytotoxicity at 10 µM was -142%.

For the molecule `Cc1cccc(-c2nc(CN3CCCCC3Cn3cncn3)no2)c1` (configuration not stated), the cytotoxicity at 10 µM was -3.2%.

Consider `CCn1nc(C(C)C)cc1C(=O)NCCCOC`, for which the cytotoxicity at 10 µM is -14.7%.

In the case of `CCC1CNCc2cc3c(C)ccc(C)c3nc2O1` (configuration not stated), the cytotoxicity at 10 µM was -4.22%.

Regarding `COCCCNS(=O)(=O)c1cc(C)sc1C`, the cytotoxicity at 10 µM is -11.6%.

As for `COc1cc2nc(NCCN3CCNC3=O)cc(C)c2cc1OC`, the cytotoxicity at 10 µM is -0.454%.

With `CN(C)CCOCC1CN(Cc2cccc(F)c2)Cc2nccn2C1` (configuration not stated), the cytotoxicity at 10 µM is -131%.

Take `CCN(CC1CN(Cc2cccc(C#N)c2)CCO1)c1cccnn1` (configuration not stated): the cytotoxicity at 10 µM was found to be 17%.

Turning to `OC(CNC1CCOCC1)c1ccc(Cl)c(F)c1` (configuration not stated), the cytotoxicity at 10 µM is -1.12%.

With `O=C(CNc1ccccc1S(=O)(=O)C(F)F)NCc1ccco1`, the cytotoxicity at 10 µM is -53%.

With `Cc1ccccc1-c1cncc(C2CCN(CCO)CC2)n1`, the cytotoxicity at 10 µM is -1.61%.

On to `Cc1nc(C)c(C(=O)N2CCc3ccc(F)cc3C2C)o1` (configuration not stated), for which the cytotoxicity at 10 µM is -1.65%.

On to `CCOc1cncc(N2CCN(c3ccccc3O)CC2)n1`, for which the cytotoxicity at 10 µM came out at 25.7%.

Consider `CN(C)C(CNC(=O)NCCc1cccc(O)c1)c1ccco1` (configuration not stated), for which the cytotoxicity at 10 µM was -4.36%.

Regarding `Cn1cc(NC(=O)c2ccccn2)cc(Br)c1=O`, the cytotoxicity at 10 µM is -12.8%.

On to `O=C1CC2(CCN(CC3CC3)C2)CN1c1cccc(F)c1` (configuration not stated), for which the cytotoxicity at 10 µM was -6.25%.

Turning to `Cc1cc(NC(=O)C(C)Cn2cncn2)no1` (configuration not stated), the cytotoxicity at 10 µM is -5.18%.

Take `COCCN1CCN(CC2(O)CCCCC2)CC1`: the cytotoxicity at 10 µM was 7.04%.

On to `CC(C)N1CCc2c(CNC(=O)c3nccn3C)cncc2C1`, for which the cytotoxicity at 10 µM was -106%.

Take `O=C1CCc2cc(S(=O)(=O)NC(=O)c3ccc4c(c3)COC4)ccc2N1`: the cytotoxicity at 10 µM was 4.82%.

As for `CCC[C@H]1CN(CCS(C)(=O)=O)C[C@@H]1NC(=O)c1cc[nH]n1`, the cytotoxicity at 10 µM is 2.75%.

The values above are taken from ChEMBL document CHEMBL4513216, “Probing the Open Global Health Chemical Diversity Library for Multistage-Active Starting Points for Next-Generation Antimalarials” (ACS Infect Dis, 2020).
